The source of these data is ChEMBL document CHEMBL1800059, “Spiroindane based amides as potent and selective MC4R agonists for the treatment of obesity” (Bioorg Med Chem Lett, 2010).

Calls of active or inactive are those of the source. The rule behind the calls is not given here.

The EC50 is the midpoint of the concentration-response curve. For orientation: bioavailability means the share of a dose that reaches the circulation, judged against a reference dose that is usually intravenous. A low value points to poor availability. As a reminder, the half-life is the time in which the quantity being followed falls by half. High values mean slow loss, low ones fast loss. As usually defined, the IC50 is the concentration at which inhibition is half-maximal. High values mean a need for much substance, low ones inhibition by little substance.

Data set [1] deals with T1, Melanocortin receptor 4 (Homo sapiens, UniProt P32245). In words: Agonist activity at human MC4R expressed in CHO cells assessed as increase of alpha-MSH-stimulated cAMP release pretreated for 10 mins before alpha-MSH challenge measured after 40 mins. The class given is functional, cell-based. A digest of the protocol:
(§1)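 Each value is the mean of at least three repeat measurements. Functional read-outs give EC50 with % maximal activation.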

The target in data set [2] is T1, Melanocortin receptor 4. In words: Agonist activity at human MC4R expressed in CHO cells assessed as increase of alpha-MSH-stimulated cAMP release pretreated for 10 mins before alpha-MSH challenge measured after 40 mins relative to alpha-MSH. The class given is functional, cell-based. Put shortly: as §1
Data set [3] is described as follows: Agonist activity at human MC1bR expressed in CHO cells assessed as increase of alpha-MSH-stimulated cAMP release pretreated for 10 mins before alpha-MSH challenge measured after 40 mins. The class given is functional, cell-based. A digest of the protocol: as §1
The nature of data set [4]: Agonist activity at human MC1bR expressed in CHO cells assessed as increase of alpha-MSH-stimulated cAMP release pretreated for 10 mins before alpha-MSH challenge measured after 40 mins relative to alpha-MSH. The class given is functional. Put shortly:
as §1

Data set [5] can be described thus: Oral bioavailability in Sprague-Dawley rat at 4 mg/kg. The class given is ADME, organism-based. The note with it: in vivo.
Data set [6] is described as follows: Clearance in Sprague-Dawley rat at 1 mg/kg, iv and 4 mg/kg, po. The class given is ADME, organism-based. Particulars: in vivo.
A short description of data set [7]: Volume of distribution at steady state in Sprague-Dawley rat at 1 mg/kg, iv and 4 mg/kg, po. The note with it: in vivo, read-out: Vdss. The class given is ADME, organism-based.
Data set [8] in a line: Half life in Sprague-Dawley rat at 1 mg/kg, iv and 4 mg/kg, po. The class given is ADME, organism-based. Particulars: in vivo.
Data set [9] relates to Rattus norvegicus. Nature of the data set: Dose-normalized AUC in Sprague-Dawley rat at 1 mg/kg, iv and 4 mg/kg, po. The class given is ADME, organism-based. Particulars: in vivo.
In data set [10] the target is T1, Melanocortin receptor 4. In words: Displacement of [125I]-NDP-R-MSH from human MC4R expressed in CHO cells after 1.5 hrs by scintillation counting. The class given is cell-based. A digest of the protocol:
as §1
On the technique in general: Displacement assays read how much labelled ligand stays bound in the presence of the test substance.

In data set [11] the test system is Rattus norvegicus. In words: Antiobesity activity in wild type 14 days diet-induced obese rat model assessed as reduction in body weight at 10 mg/kg, po BID. Also noted: dose 10 mg/kg. The class given is functional, organism-based.
Data set [12] concerns Mus musculus. In words: Antiobesity activity in MC4R/3R knockout diet-induced obese mouse model assessed as reduction in food intake at 10 mg/kg, po. The class given is functional, organism-based. Also noted: dose 10 mg/kg. A digest of the protocol:
(§2)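 Wild-type and MC4R/3R knockout mice received a single oral dose of 10 mg/kg, with a vehicle-dosed group for each genotype. Food intake and body weight change were measured against vehicle.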

The subject of data set [13] is Mus musculus. In words: Antiobesity activity in wild type diet-induced obese mouse model assessed as reduction in food intake at 10 mg/kg, po. Details: dose 10 mg/kg. The class given is functional, organism-based. Put shortly:
as §2

Data set [14] has as its system Mus musculus. Nature of the data set: Antiobesity activity in MC4R/3R knockout diet-induced obese mouse model assessed as reduction in body weight at 10 mg/kg, po. The class given is functional, organism-based. Details: dose 10 mg/kg. A digest of the protocol: as §2
Data set [15] has as its system Mus musculus. In words: Antiobesity activity in wild type diet-induced obese mouse model assessed as reduction in body weight at 10 mg/kg, po. The class given is functional, organism-based. Also noted: dose 10 mg/kg. A digest of the protocol:
as §2

In data set [16] the test system is Rattus norvegicus. Nature of the data set: Antiobesity activity in wild type 14 days diet-induced obese rat model assessed as reduction in body weight at 6 mg/kg, po BID. The class given is functional, organism-based. Details: dose 6 mg/kg. Put shortly: (§3)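 Diet-induced obese rats were dosed orally twice daily for 14 days at 2, 6 or 20 mpk. Vehicle and orally dosed positive-control groups were included. Body weight was recorded daily and expressed as change in grams.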

Data set [17] deals with Rattus norvegicus. In words: Antiobesity activity in wild type 14 days diet-induced obese rat model assessed as reduction in body weight at 20 mg/kg, po BID. Details: dose 20 mg/kg. The class given is functional, organism-based. Put shortly:
as §3

Data set [18] has as its target Melanocortin receptor 3 (Mus musculus, UniProt P33033). Nature of the data set: Agonist activity at mouse MC3 receptor. The class given is functional.

T1 sequence (P32245 whole entry): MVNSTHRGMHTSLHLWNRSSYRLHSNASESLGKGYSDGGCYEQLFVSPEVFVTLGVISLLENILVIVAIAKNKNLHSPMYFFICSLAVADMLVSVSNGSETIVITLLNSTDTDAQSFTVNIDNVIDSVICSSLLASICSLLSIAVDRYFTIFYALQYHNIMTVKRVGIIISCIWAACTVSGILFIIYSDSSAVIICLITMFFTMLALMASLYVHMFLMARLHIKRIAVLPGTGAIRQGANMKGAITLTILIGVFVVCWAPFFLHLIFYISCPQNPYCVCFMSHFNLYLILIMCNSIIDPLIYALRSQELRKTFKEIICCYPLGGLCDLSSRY
Melanocortin receptor 3, sequence (P33033 whole entry): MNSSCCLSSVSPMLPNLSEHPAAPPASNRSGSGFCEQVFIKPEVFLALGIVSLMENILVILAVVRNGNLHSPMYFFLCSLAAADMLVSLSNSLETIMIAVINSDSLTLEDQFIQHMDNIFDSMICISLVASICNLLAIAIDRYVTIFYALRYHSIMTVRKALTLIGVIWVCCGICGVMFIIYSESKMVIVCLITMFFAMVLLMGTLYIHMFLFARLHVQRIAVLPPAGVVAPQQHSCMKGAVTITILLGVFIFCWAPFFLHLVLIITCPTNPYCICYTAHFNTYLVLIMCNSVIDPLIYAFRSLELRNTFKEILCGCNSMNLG

As to `CC(=O)N(C)C(C)(C)[C@@H]1CC2(CCN(C(=O)[C@@H]3CN(C(C)(C)C)C[C@H]3c3ccc(F)cc3F)CC2)c2cc(Cl)c(C)cc21`, the EC50 in data set [1] amounted to 2.1 nM; in data set [3], 494 nM. The Activity was 112% in data set [2] and 35% in data set [4]. In [5], the bioavailability is 22%. Further, the clearance in [6] came out at 9.1 mL/min/kg. The Vd in data set [7] stood at 10.4 L/kg. In [8], the half-life is 15.1 h. For the same molecule, in data set [9], the AUC/dose was found to be 0.83 µM·h/mg/kg. In addition, the IC50 in data set [10] was 8.5 nM.
In the case of `Cc1cc2c(cc1Cl)C1(CCN(C(=O)[C@@H]3CN(C(C)(C)C)C[C@H]3c3ccc(F)cc3F)CC1)C[C@@H]2C(C)(C)C(=O)N1CC(F)(F)C1`, the half-maximal effective concentration (EC50) was determined as 4.3 nM in data set [1] and 430 nM in data set [3]. Besides, the Activity in data set [2] turned out to be 78%; in [4] it was 46%. Moreover, the bioavailability in [5] was 29%. This molecule also came in with a clearance in [6] of 21.8 mL/min/kg. Further, the Vd in data set [7] worked out at 8.88 L/kg. The half-life in data set [8] was 7.3 h. This molecule registered an AUC/dose in [9] of 0.35 µM·h/mg/kg. Further, in data set [10], the IC50 was 1.8 nM.
Consider `CC[C@H](NC(C)=O)c1cc(Cl)ccc1C1CCN(C(=O)[C@@H]2CN(C(C)(C)C)C[C@H]2c2ccc(F)cc2F)CC1`, for which the Activity in data set [2] worked out at 97%. For the same molecule, the outcome in data set [11] was Active.
For `CC(=O)NC(C)(C)[C@@H]1CC2(CCN(C(=O)[C@@H]3CN(C(C)(C)C)C[C@H]3c3ccc(F)cc3F)CC2)c2cc(Cl)c(C)cc21`, the EC50 was determined as 4.6 nM in data set [1], 1020 nM in data set [3] and 1700 nM in [18]. Further, the values for the Activity in [2] and in data set [4] were 109% and 25%, respectively. Besides, the outcome in data set [12] and in [14] was inactive. Also, the result in data set [13], in data set [15], in data set [16] and in [17] was Active.
Consider `Cc1cc2c(cc1Cl)C1(CCN(C(=O)[C@@H]3CN(C(C)(C)C)C[C@H]3c3ccc(F)cc3F)CC1)C[C@@H]2C(C)(C)C(=O)NCc1ccccc1`, for which the results for the EC50 in data set [1] and in data set [3] were 42 nM and 935 nM, respectively. In addition, the Activity in data set [2] was determined as 79%; in [4] it was 29%. In data set [10], this molecule came in with an IC50 of 12 nM.
As for `Cc1cc2c(cc1Cl)C1(CCN(C(=O)[C@@H]3CN(C(C)(C)C)C[C@H]3c3ccc(F)cc3F)CC1)C[C@@H]2C(C)(C)C(=O)NCC(F)(F)F`, the EC50 was determined as 4.2 nM in data set [1] and 838 nM in data set [3]. In addition, the results for the Activity in data set [2] and in data set [4] were 89% and 30%, respectively. In data set [10], this molecule registered an IC50 of 5.4 nM.
In the same order, the values of `CNC(=O)C(C)(C)[C@@H]1CC2(CCN(C(=O)[C@@H]3CN(C(C)(C)C)C[C@H]3c3ccc(F)cc3F)CC2)c2cc(Cl)c(C)cc21` are 12 nM, 1380 nM, 86%, 38% and 47 nM.
In the same order, the values of `CC(=O)NC(C)(C)[C@H]1CC2(CCN(C(=O)[C@@H]3CN(C(C)(C)C)C[C@H]3c3ccc(F)cc3F)CC2)c2cc(Cl)c(C)cc21` are 3.3 nM, 260 nM, 90%, 43% and 4.5 nM.
Take `Cc1cc2c(cc1Cl)C1(CCN(C(=O)[C@@H]3CN(C(C)(C)C)C[C@H]3c3ccc(F)cc3F)CC1)C[C@@H]2C(C)(C)C(=O)N(C)C`: the EC50 was 0.87 nM in [1] and 255 nM in [3]. Moreover, the values for the Activity in data set [2] and in data set [4] were 108% and 92%, respectively. The bioavailability in data set [5] was 24%. This molecule returned a clearance in data set [6] of 17.2 mL/min/kg. In data set [7], the Vd amounted to 6.95 L/kg. Also, in data set [8], the half-life was 5.14 h. In data set [9], this molecule displayed an AUC/dose of 0.39 µM·h/mg/kg. This molecule registered an IC50 in data set [10] of 0.71 nM.
